# SR-BI HDL uptake – mouse SR-BI HDL lipid transfer inhibition. Q61009. ldlA[mSR-BI] CHO cells, DiI-HDL uptake fluorescence, 3 h. inhibition, % at 12.5 µM. actives 0.96% (n = 320,000);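 active means mean replicate inhibition of at least 70% and a set share of replicates each scoring 70 or more; inconclusive means meets just one of the two criteria; inactive means fails both criteria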
# SR-BI uptake up – SR-BI HDL lipid transfer activation | activation, % at 12.5 µM | actives 0.096% (n = 320,000) | AID 504775 | CHO ldlA[mSR-BI] cells, DiI-HDL uptake fluorescence, 3 h; 100 = double the neutral-control signal;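 active means mean replicate activation of at least 60% and every replicate at or above 60%; inconclusive means mean or all-replicate condition met, but not both; inactive means mean below 60% and not all replicates reaching 60%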
#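 System: LDL receptor-deficient CHO ldlA cells overexpressing murine SR-BI | Timing: 3 h uptake period with compound, 37 °C | Medium: HEPES-buffered (25 mM, pH 7.4) F12 plus 0.5% BSA | Dosing: Single-point compound dose | Signal: Bottom-read fluorescence, 550/595 nm | Read-out: Retained DiI signal reflecting DiI-HDL uptake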
# Kir21 inh – inhibitors of mouse Kir2.1 inward-rectifier potassium channel; B-score at 10 µM; actives 0.85% (n = 310,000); P35561; HEK293-Kir2.1, FluxOR thallium flux fluorescence; active compounds read low; AID 1672;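 active means fluorescence ratio B-score at or below minus 3 SD of library scores, with starting-brightness B-score within 2 SD, cut at about -4.2 in these data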;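 further: channel flux triggered by added potassium and thallium sulfate stimulus; B-score of peak minus minimum fluorescence over baseline after thallium stimulus; more negative B-score means stronger Kir2.1 block with less thallium influx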
# Target sequence (P35561 whole entry, looked up): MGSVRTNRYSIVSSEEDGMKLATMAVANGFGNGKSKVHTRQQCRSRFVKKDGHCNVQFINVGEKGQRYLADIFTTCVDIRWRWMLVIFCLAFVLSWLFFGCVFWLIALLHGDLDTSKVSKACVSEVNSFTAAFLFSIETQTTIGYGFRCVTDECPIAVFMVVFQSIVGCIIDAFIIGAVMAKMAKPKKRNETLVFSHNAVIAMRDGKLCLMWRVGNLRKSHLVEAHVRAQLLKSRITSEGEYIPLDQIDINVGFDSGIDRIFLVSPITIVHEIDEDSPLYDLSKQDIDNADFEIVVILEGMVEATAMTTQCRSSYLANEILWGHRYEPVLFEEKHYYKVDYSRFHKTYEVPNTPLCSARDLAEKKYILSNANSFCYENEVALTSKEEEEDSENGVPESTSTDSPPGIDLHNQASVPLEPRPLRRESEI
# ANO1 activ – activates or potentiates the mouse TMEM16A chloride channel | Q8BHY3 | HEK293 TMEM16A/YFP-H148Q/I152L, iodide quench fluorescence; active compounds read low | B-score at 10 µM | actives 0.3% (n = 340,000) | AID 623877;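 active means fluorescence-ratio B-score plate-corrected deviation score at least 3 library SD below zero, with starting fluorescence score within 5 deviations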;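 further: channel opened by trigger with iodide after compound preincubation; score built on the fluorescence ratio of max minus min over baseline; more negative score means more quench and so TMEM16A activation or potentiation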
# TMEM16A inh – mouse TMEM16A channel inhibition, primary screen; normalized B-score (activity score, 25-100; higher = stronger inhibition) at 10 µM; HEK293 TMEM16A/YFP iodide influx fluorescence, ionomycin; actives 1.2% (n = 310,000); Q8BHY3;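 active means ratio plate-corrected score three or more library SD toward inhibition, starting fluorescence score within five deviations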;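 further: score derived from kinetic fluorescence span divided by baseline fluorescence per well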
# FID counter – displaces DNA intercalator in HCV helicase counter-screen | DNA fluorescent intercalator displacement, fluorescence | inhibition, % at 7.9 µM | actives 0.17% (n = 290,000) | AID 1845; in the data active means inhibition above about 37%;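 further: higher means more ethidium bromide displaced from hairpin DNA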
# Hits are given with their value; - = inactive; ? = inconclusive; . = no result shown. In the library only some 3% were active in any assay of this set; here they are far more common.
SMILES,SR-BI HDL uptake,SR-BI uptake up,Kir21 inh,ANO1 activ,TMEM16A inh,FID counter
Cc1ccc(CN2CCCC(CO)(Cc3ccccc3C)C2)s1 (configuration not stated),-,-,-4.4,-,-,-
CCOC(=O)c1ccc(NC(=O)C2CCN(S(=O)(=O)c3ccccc3)CC2)cc1,-,-,-,-,-,-
Cc1cc(C)c(NC(=O)COC(=O)c2cc([N+](=O)[O-])ccc2N2CCOCC2)c(C)c1,-,-,-,-,-,-
COc1cccc(NC(=O)c2nc(SC)ncc2Cl)c1,-,-,-,-,-,-
Clc1ccc(Cl)c(OCCCCNCc2ccccc2)c1,-,-,-12.2,-,-,-
CCOc1cc(CNCCO)cc(Br)c1OCc1ccccc1,-,-,-16.2,-,-,-
Cc1ccccc1OCC(=O)Nc1ccccc1C(=O)NC1CC1,-,-,-,-,-,.
COc1ccc(NC(=O)CC(C)CC(=O)NCc2ccc(F)cc2)c(OC)c1 (configuration not stated),-,-,-,-,-,-
CCOc1ccc(NC(=O)NNC(=O)c2cc3ccccc3cc2O)cc1,81.3,-,-,-,-,-
O=C(Nc1ccc(Cl)cc1)N1CCCN(Cc2ccc(F)cc2)C1,-,-,-4.51,-,-,-
CC12CC3CC(C)(C1)CC(C(=O)NC1=NCCS1)(C3)C2,-,-,-,-,-,-
O=C(NCc1ccco1)C1CCN(C(=O)c2cc3sccc3n2Cc2ccc(Cl)cc2)CC1,-,-,-,-,100,-
CN(C)CCCC1Sc2ccccc2Sc2ccccc21 (configuration not stated),.,.,-4.8,-,-,.
C#CCOCCOCCOCCNc1nc(N2CCN(C(=O)[C@H](Cc3ccc(O)cc3)n3cc([C@@H](N)C(C)CC)nn3)CC2)nc(N2CCN(C(=O)[C@H](Cc3cc4ccccc4[nH]3)n3cc([C@@H](N)Cc4ccc(O)cc4)nn3)CC2)n1 (some centres not stated),.,.,-,.,-,.
Cc1c(C(=O)Nc2ccc(F)c(F)c2)oc2ccc(S(=O)(=O)N3CCCCC3)cc12,75,-,-,-,-,-
COc1ccc2nc(C)cc(Nc3ccc(N4CCN(C)CC4)cc3)c2c1,-,-,-,-,-,83.6
Cn1nc(-c2ccccc2)nc1-c1ccccc1,-,-,-,-,-,.
CN(C)CCCN1c2ccccc2CCc2ccc(Cl)cc21,-,-,-6.2,-,-,-
COc1ccccc1CN1C[C@@H]2C[C@@H](c3ccccc3OC)N3CCC[C@@]23C1=O,-,-,-,-,-,-
O=C(CCN=C1NS(=O)(=O)c2ccccc21)NCc1ccccc1F,-,-,.,-,.,.
O=[N+]([O-])c1c(Nc2ccccc2O)cc(Cl)c2nonc12,-,-,-7.2,-,100,-
O=[N+]([O-])c1ccc(-c2nc(C(Cl)Cl)c3ccccc3n2)cc1,-,-,-,-,-,-
CC(CC1C(C#N)=C(N)SC(N)=C1C#N)c1ccccc1 (configuration not stated),-,-,-,-,100,-
Cc1ccc(C)c(Nc2cc(C)nc3ncnn23)c1,-,192.1,-,-,-,-
COc1cc(OC)cc(C(=O)Nc2ccccc2S(=O)(=O)N2CCCC2OC(C)=O)c1 (configuration not stated),-,-,-,-,-,-
SMILES,SR-BI HDL uptake,SR-BI uptake up,Kir21 inh,ANO1 activ,TMEM16A inh,FID counter
CCOc1cc(C(=S)N2CCOCC2)ccc1OC(=O)c1ccccc1,-,-,-,-,-,-
Cc1cccc(OCCCc2c(C)n[nH]c2C)c1,-,-,-,-,-,-
Cc1[nH]n(C(N)=S)c(=O)c1C(c1ccccc1)C(C#N)C#N (configuration not stated),-,-,-,-,-,-
CCCCOc1ccc(C(=O)NCC(=O)NCC(c2ccc(OC)cc2)N2CCCC2)cc1 (configuration not stated),-,-,-,-,-,.
COc1cc(C)ccc1OCc1cc(C(=O)N2CCCCCCC2)no1,-,-,-,-,-,-
CCCCC/C=N/NC(=O)c1[nH]c2ccc([N+](=O)[O-])cc2c1C,98,-,-,-,-,-
Cc1ccc(CCN2C(Nc3ccccc3)=NC[C@@H]2C)cc1,-,-,.,-,-,.
O=C(CSc1cn(CCNC(=O)c2cccs2)c2ccccc12)NC1CCCCC1,-,-,-,-,-,-
O=C(Nc1cccc(-c2csc(Nc3ccc(Cl)cc3)n2)c1)c1ccccc1,98.2,-,-,-,-,.
O=[N+]([O-])c1cccnc1N1CCC(c2cc(-c3cccc(C(F)(F)F)c3)n[nH]2)CC1,-,-,-,-,100,-
CCCCOC(=S)NC(=O)c1sc2ccccc2c1Cl,-,-,-,-,-,-
COc1ccc(OC)c(C(O)c2nc3ccccc3n2C(C)C)c1 (configuration not stated),-,-,-,-,-,-
c1ccc(-c2csc3nnc(SCc4ccc5c(c4)OCCO5)n23)cc1,-,-,-5.2,-,25,-
COc1ccc(CC(=O)Nc2ccccc2N2CCCC2)cc1,-,-,-6.33,-,-,-
COc1cccc2c1Oc1cc([N+](=O)[O-])cc(N(C)C(C)=O)c1C=C2,-,-,-,-,-,-
O=C(O)/C=C/C(=O)Nc1ccc(N2CCOCC2)nc1N1CCOCC1,-,-,-,-,-,-
COc1ccc(N(CC(=O)Nc2ccc(C)cc2)S(=O)(=O)c2c(C)noc2C)cc1,-,-,-,-,-,-
Cc1nc(N2CCCCC2)c2c(C)c(C(=O)Nc3cccc(C(F)(F)F)c3)sc2n1,78,-,-,-,-,-
COc1cc(C)nc(NCc2ccccc2)n1,-,-,-,-,-,-
O=C(OCCOCCN=C1NS(=O)(=O)c2ccccc21)c1ccccc1Br,-,-,-,-,-,-
O=C(CSc1nnc(C2CC2)n1Cc1ccccc1)c1cc2ccccc2o1,-,-,-4.48,-,-,-
Cn1nc(C(=O)N2CCN(c3ccc([N+](=O)[O-])cc3)CC2)c2c1-c1ccccc1S(=O)(=O)C2,-,-,-,-,-,-
COCc1c(C(=O)N/N=C/c2cccc3ccccc23)nnn1-c1nonc1N,-,-,-,-,-,-
Cc1c(C(=O)Oc2cccc3ccccc23)cnn1-c1ccccc1,.,.,-,-,100,-
COc1ccc2c3c(cccc13)C(=O)CC2,-,-,-,-,-,-
O=C(Nc1nc(-c2cccc3ccccc23)cs1)c1ccc2c(c1)S(=O)(=O)c1ccccc1C2=O,72.5,-,-,-,-,-
Cc1nc2ccccc2c(=O)n1/N=C/c1ccc2ccccc2c1O,90,-,-,-,-,-

# Screening data deposited in PubChem BioAssay by several laboratories.
